Sampled rows, rich in hits. Any-hit rate of the full collection: about 3.8%.
RGS4 inh: inhibitors of human RGS4; P49798; HEK293 M3R/RGS4 inducible, Fluo-4 calcium flux; stronger effect = higher value; triggered by carbachol at its EC20; B-score at 10 µM; 0.45% of 310,000 active;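 active = B-score, a plate-corrected calcium signal, over three deviations above library mean, with baseline fluorescence within five deviations of library mean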;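 also: RGS4 expression induced by doxycycline in cells with stable M3 receptor; B-score is computed from the integrated fluorescence ratio over baseline after carbachol; higher B-score means a larger calcium signal and so more RGS4 inhibition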
Target sequence (P49798 whole entry, looked up): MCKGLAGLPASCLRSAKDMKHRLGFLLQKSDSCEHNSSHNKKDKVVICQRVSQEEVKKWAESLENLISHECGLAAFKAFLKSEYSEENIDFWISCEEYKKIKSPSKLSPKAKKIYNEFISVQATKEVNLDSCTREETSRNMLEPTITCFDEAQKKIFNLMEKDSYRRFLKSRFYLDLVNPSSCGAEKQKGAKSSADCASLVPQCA
MrgX1 antagonist: human MrgX1 receptor antagonism, primary screen. 1.3% of 310,000 active. MRGX1-HEK293 calcium flux, Fluo-4, BAM8-22 antagonism; stronger effect = lower value. AID 588676. B-score at 10 µM. Q96LB2;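 active = calcium-response B-score plate-corrected more than 3 library SD below zero, starting fluorescence within 5 deviations, no agonist response on first addition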;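 also: peak minus trough fluorescence over baseline after final BAM8-22 challenge near maximal dose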
Target sequence (Q96LB2 whole entry, looked up): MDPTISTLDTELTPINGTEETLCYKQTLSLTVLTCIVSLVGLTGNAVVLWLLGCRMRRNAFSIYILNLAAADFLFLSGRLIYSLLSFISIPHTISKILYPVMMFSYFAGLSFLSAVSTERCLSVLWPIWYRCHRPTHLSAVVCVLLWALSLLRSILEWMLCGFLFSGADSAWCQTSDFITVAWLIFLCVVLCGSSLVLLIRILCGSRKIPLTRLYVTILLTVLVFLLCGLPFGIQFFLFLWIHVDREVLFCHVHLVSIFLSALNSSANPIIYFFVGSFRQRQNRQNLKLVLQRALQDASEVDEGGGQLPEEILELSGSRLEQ
RGS4 pot: potentiators or activators of RGS4; HEK293 M3R/inducible RGS4, carbachol calcium flux Fluo4; stronger effect = lower value; 0.92% of 310,000 active; B-score at 10 µM;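 active = B-score of the integrated calcium signal more than 4 SD below the library mean, with starting fluorescence not abnormally high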;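 also: negative B-score means reduced calcium response which marks RGS4 activation or potentiation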
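System: HEK293 FlpIn-TREx cells, stable M3R, doxycycline-inducible RGS4. Timing: overnight RGS4 induction, 30 min dye load 37 °C, 20 min compound RT. Also added: carbachol, ECmax concentration. Measured by: Fluo4 fluorescence kinetic imaging of calcium. Evaluation: integrated calcium ratio converted to B score.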
MrgX1 agonist: human MrgX1 receptor agonism, primary screen; Q96LB2; MrgX1-HEK293 cells, Fluo-4 calcium fluorescence, agonist mode; stronger effect = higher value; B-score at 10 µM; 0.44% of 310,000 active; AID 588627;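 active = calcium response B-score plate-corrected fluorescence ratio at least 3 library SD, with starting fluorescence B-score inside 5 SD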
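System: HEK293 cells stably expressing human MrgX1 receptor; Dosing: test compound in the initial addition of three; Schedule: overnight plating, then 30 min 37 °C plus 30 min room-temperature dye loading; Detection: kinetic calcium dye fluorescence, Fluo-4 NW; Controls: per-plate positive and negative controls for Z′ factor.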
MrgX1 allo act: human MrgX1 positive allosteric modulation, primary screen; Q96LB2; MrgX1-HEK293, Fluo-4 calcium flux, FDSS; stronger effect = higher value; B-score at 10 µM; 0.63% of 310,000 active;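 active = plate-corrected calcium response at least 3 library SD above typical, normal starting fluorescence, not activating the receptor alone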;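 also: compound read alongside a low EC10 to EC30 dose of BAM8-22 agonist; peak minus trough fluorescence over baseline measured at the second addition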
Hep lipid drop: hepatic lipid droplet formation modulation. AML12 mouse hepatocytes, oleate lipid droplets, BODIPY imaging. inhibition, % at 6.5 µM. 0.4% of 240,000 active. AID 1656;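 active = lipid droplet intensity inhibited by at least 50%, with more than 500 cells counted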
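Test system: AML12 mouse liver cells; schedule: overnight exposure; technique: high-content imaging of BODIPY-stained droplets and DAPI nuclei; read-out: % inhibition of corrected integrated BODIPY droplet signal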
RGS4 activ val: confirmation of RGS4 activators; 89% of 1,100 active; inhibition, % at 10 µM; HEK293 M3R/RGS4 inducible, carbachol calcium flux Fluo4; AID 602282; shares compounds with RGS4 pot;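 active = inhibition above 3 SD of the buffer control wells, cut at about 41% in these data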;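 also: signal is the integrated peak-minus-minimum Fluo4 fluorescence over baseline ratio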
RGS4 act ctr: RGS4 activator counter-screen hit in non-induced cells; shares compounds with RGS4 pot; HEK293 M3R non-induced RGS4, Fluo4 calcium flux; after carbachol challenge at its EC90; inhibition, % at 10 µM; 82% of 1,100 active;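 active = inhibition exceeding 3 SD of buffer-only control wells, cut at about 26% in these data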;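 also: percent drop in integrated peak-minus-baseline over baseline Fluo4 ratio after carbachol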
A number is an active result; - = inactive; . = not tested or not shown.

SMILES	RGS4 inh	MrgX1 antagonist	RGS4 pot	MrgX1 agonist	MrgX1 allo act	Hep lipid drop	RGS4 activ val	RGS4 act ctr
Cn1c(SCC(N)=O)nnc1-c1ccc(C(C)(C)C)cc1	-	-	-	-	-	-	.	.
CCOc1cccc(OCCCCN2CCCCC2)c1	-	-	-7.9	-	-	.	80	37
O=C(CSc1ncc(-c2ccccc2)n1C1CCCC1)N1CCc2ccccc21	-	-	-7.7	-	-	.	54	84
CCN1CCN(CCCNC(=O)c2ccc3c(Cl)c4c(nc3c2)CCCC4)CC1	-	-	-8.6	-	-	-	82	50
CCN(CC)c1ccc(-c2sc(Nc3ccccc3)n[n+]2-c2ccc(F)cc2)cc1	-	-	-	-	-	-	.	.
CCOC(=O)C1CCN(c2ncnc3c2cnn3-c2ccc(Cl)cc2)CC1	-	-	-	-	-	-	.	.
O=C(CSc1n[nH]c(=O)n1Cc1ccccc1)Nc1ccc(F)c(F)c1F	-	-	-	-	-	-	.	.
c1ccc(-c2ccc3ccccc3n2)cc1	-	-	-	-	-	.	.	.
CS(=O)(=O)N1CCC(Oc2ccccc2C(=O)NCCCc2cccnc2)CC1	-	-	-	-	-	-	.	.
COc1cccc(CNC(=O)CCC2CCCN(c3cc(C)nc(N4CCCC4)n3)C2)c1 (configuration not stated)	-	-	-12	-	-	-	92	94
Cc1ccc2nc(SCC(=O)Nc3cc(C)on3)nc(=O)n2c1	-	-	-	-	-	.	.	.
COc1ccccc1CN1CCC(CNS(=O)(=O)c2cc(-c3onc(C)c3C)ccc2OC)CC1	-	-	-8	-	-	-	90	65
Cc1nnc(SCCOC(N)=O)n1C	-	.	-	.	.	.	.	.
CC(=O)/C(C(=N)N1CCN(C(c2ccccc2)c2ccccc2)CC1)=C(\C)O	-	-	-9.24	-	-	.	81.0	83.8
Brc1cccc(OCCCCN2CCCCC2)c1	-	-	-8.6	-	-	-	92	66
CCOC(=O)c1nnn(-c2nonc2-n2cccc2)c1CN1CCC(C)CC1	-	-	-8	-	-	.	72	-
Cn1c(C(=O)O)c(S(=O)(=O)c2ccc(Cl)cc2)c2ccccc21	-	-	-	-	-	-	.	.
COc1ccc(C(=O)c2sc3nc(C)cc(-c4cccs4)c3c2N)cc1OC	-	-	-8.7	-	-	-	83	71
N#CC1=C(N)OC2=C(CN(Cc3ccccc3)C/C2=C\c2cccnc2)C1c1cccnc1 (configuration not stated)	-	-	-	-	-	-	.	.
CCOc1c(OC)ccc2c3c(c(=O)oc12)CCCC3	-	-	-	-	-	-	.	.
COc1cccc(-c2csc(N3CCN(C(=S)NCC(C)C)CC3)n2)c1	-	-	-7.7	-	-	.	80	56
Cc1ccc(S(=O)(=O)c2ccc(Oc3cccc(C)c3)cc2)cc1	-	-	-8.1	-	-	.	68	30
O=C(O)/C=C/c1cccc2c1OCCO2	-	-	-	-	-	-	.	.
NC(=O)CC(NC(=O)Cc1cccc2ccccc12)c1ccc(N2CCCCCCC2)c([N+](=O)[O-])c1 (configuration not stated)	-	-	-	-	-	.	.	.
CCOC(=O)C1=C(C)NC(=S)NC1/C=C/c1ccccc1 (configuration not stated)	-	-	-	-	-	-	.	.
SMILES	RGS4 inh	MrgX1 antagonist	RGS4 pot	MrgX1 agonist	MrgX1 allo act	Hep lipid drop	RGS4 activ val	RGS4 act ctr
COc1ccc(C(O)(CCN2CCCCC2)C2CCCCC2)cc1 (configuration not stated)	-	-	-10	-	-	-	92	95
O=C(OCc1ccccc1)c1cn(-c2ccccc2)nc1-c1ccncc1	-	-	-	-	-	.	.	.
O=C(CN1CCN(c2ccccc2)CC1)N1N=CCC1c1ccccc1 (configuration not stated)	-	-	-	-	-	.	.	.
CCN(CC)CCCN(C(=O)c1cccs1)c1nc(-c2ccc(OC)cc2)cs1	-	-	-11	-	-	.	90	31
CSc1ccc2c(c1)C(N1CCN(C)CC1)Cc1ccc(F)cc1S2 (configuration not stated)	-	-	-11	-	-	.	94	90
CN1/C(=C/C=C(C#N)C#N)C(C)(C)c2ccccc21	-	-	-7.8	-	-	-	88	82
CC(=O)Nc1ccc(CN2CCCC(C(=O)c3ccc(C(F)(F)F)cc3)C2)cc1 (configuration not stated)	-	-	-10	-	-	-	72	84
Cc1cccc(NC2=NC(=S)N(c3cccc(C(=O)O)c3)C23CCCCC3)c1	-	-	-	-	-	-	.	.
CNC(=O)C1CC(=O)N(Cc2ccc3c(c2)OCO3)C(=Nc2ccc(OC)cc2)S1 (configuration not stated)	-	-	-11	-	-	.	-	-
Cc1scc(-c2n[nH]c(=S)n2Cc2ccccc2)c1C	-	-	-7.6	-	-	-	74	84
O=C(NC1(O)C(=O)c2ccccc2C1=O)c1ccc(C(F)(F)F)cc1	-	-	-7.6	-	-	-	-	-
OCC1(CCOc2ccccc2)CCN(CC2=Cc3cc(Cl)ccc3OC2)CC1	-	-	-8.7	-	-	-	87	56
CC1CCN(CCCCOc2ccc(C(C)(C)C)cc2)CC1	-	-	-9.6	-	-	-	93	60
Cc1ccccc1C(=O)NC1CCN(C(=O)Nc2ccccc2Cl)CC1	-	-	-	-	-	-	.	.
CC1CCCN(CCCCOc2cccc(Br)c2)C1 (configuration not stated)	-	-	-7.5	-	-	-	92	64
COc1ccc(C(=O)N=c2sc3c(C)ccc(OC)c3n2C)cc1	-	-	-	-	-	-	.	.
Cc1ccccc1Cn1c(C(=O)OC(C)C)cc2c1ccn2C	-	-	-8	-	-	.	90	50
CC(C)NC(=O)CN1CCN(Cc2nc(C(c3ccccc3)c3ccccc3)no2)CC1	-	-	-7.6	-	-	-	92	58

Compound activity: PubChem BioAssay, several laboratories
